Assay results as given in PMC8911105 (Journal of Pharmaceutical Investigation, 2022).
Read-outs that look alike come from different tables or passages of the source.

Columns and labels:
[1] = Basal level of endogenous ergothioneine in plasma, urine and tissues; format: in vivo, rat; details: for Decrease in Kp of basal endogenous ergothioneine after 1,25(OH)2D3 pretreatment: treated vs control
How it was run: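 Rats got 1,25(OH)2D3 2.56 nmol/kg/day for four days, with no ergothioneine given. Tail-vein blood (0.3 mL) was drawn 30 min before each dose and at the same time on days 5–6. Urine was collected over 24 h from day 5 to 6, and seven tissues were taken on day 6. LC-MS/MS was run with a 2–10,000 ng/mL calibration (LLOQ 2 ng/mL). n = 5 control, 6 treated; means ± SD; unpaired two-tailed t-test.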

[2] = format: in vivo, rat
How it was run: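 After four days of 1,25(OH)2D3 pretreatment, rats under ip Zoletil/Rompun (20 mg/kg) had femoral vein and artery cannulated. Aqueous ergothioneine (2 mg/mL) was given at 2 mg/kg IV. Plasma was sampled 0–1,440 min with heparinized-saline replacement. Plasma and urine were diluted 50- and 100-fold with 1% BSA for LC-MS/MS. AUC, CL, Vss and MRT came from non-compartmental analysis. Kp fold change was exogenous over basal Kp.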

[3] = humans; oral administration; ref Cheah et al. [2017]; cited from earlier work
[4] = mice; oral administration; ref Kato et al. [2010]; cited from earlier work
rat OCTN1 (rOCTN1) = experiment: RT-qPCR of rOCTN1 mRNA expression in organs of 1,25; format: in vivo; details: for Decrease in rOCTN1 mRNA expression level compared to control rats: 2.56 nmol/kg/day i.p. for four days, normalized to GAPDH
[5] = Body weight of rats during 1,25; format: in vivo, rat; details: after pretreatment with 1,25(OH)2D3 2.56 nmol/kg/day for four days
[6] = brain, 1,25(OH)2D3-treated rats
[7] = heart, 1,25(OH)2D3-treated rats
[8] = kidney, 1,25(OH)2D3-treated rats
[9] = muscle, 1,25(OH)2D3-treated rats
[10] = spleen, 1,25(OH)2D3-treated rats
[11] = 2 mg/kg IV, 1,25(OH)2D3-treated rats

Q: Which “Cumulative amount of ergothioneine excreted in urine for 24 h (basal, endogenous)” value ([1]; 1,25(OH)2D3-treated group) does the source give for `C[N+](C)(C)[C@@H](Cc1c[nH]c(=S)[nH]1)C(=O)[O-]` [ergothioneine, l-ergothioneine] here?
A: 1880 ng

Q: And the “Basal plasma level of endogenous ergothioneine compared with control” value ([1]; 1,25(OH)2D3-treated group, third day to sixth day of pretreatment)?
A: significantly increased

Q: What about the “Tissue partition coefficient (Kp), basal endogenous ergothioneine” value [1, 6] of the same molecule?
A: 1.587 ± 0.929

Q: What about the “Tissue partition coefficient (Kp), basal endogenous ergothioneine” value ([1]; brain, control rats) of the same molecule?
A: 3.585 ± 0.447

Q: And the “Cumulative amount of ergothioneine excreted in urine for 24 h (basal, endogenous)” value ([1]; control group)?
A: 3858 ng

Q: And the “Tissue partition coefficient (Kp), basal endogenous ergothioneine” value [1, 7]?
A: 22.25 ± 15.27

Q: What about the “Tissue partition coefficient (Kp), basal endogenous ergothioneine” value ([1]; heart, control rats) of the same molecule?
A: 34.59 ± 7.01

Q: What about the “Tissue partition coefficient (Kp), basal endogenous ergothioneine” value [1, 8] of the same molecule?
A: 20.56 ± 11.88

Q: And the “Tissue partition coefficient (Kp), basal endogenous ergothioneine” value ([1]; kidney, control rats)?
A: 60.85 ± 10.93

Q: And the “Decrease in Kp of basal endogenous ergothioneine after 1,25(OH)2D3 pretreatment” value (shortened to “Decrease in Kp”) ([1]; kidneys)?
A: 66.2%

Q: What about the “Tissue partition coefficient (Kp), basal endogenous ergothioneine” value ([1]; liver, 1,25(OH)2D3-treated rats (n = 6)) of the same molecule?
A: 106.7 ± 62.3

Q: What about the “Tissue partition coefficient (Kp), basal endogenous ergothioneine” value ([1]; liver, control rats (n = 5)) of the same molecule?
A: 224.4 ± 53.9

Q: What about the “Decrease in Kp” value ([1]; liver) of the same molecule?
A: 52.4%

Q: What about the “Tissue partition coefficient (Kp), basal endogenous ergothioneine” value ([1]; lung, 1,25(OH)2D3-treated rats) of the same molecule?
A: 17.75 ± 11.47

Q: What about the “Tissue partition coefficient (Kp), basal endogenous ergothioneine” value ([1]; lung, control rats) of the same molecule?
A: 30.67 ± 6.68

Q: And the “Tissue partition coefficient (Kp), basal endogenous ergothioneine” value [1, 9]?
A: 4.471 ± 3.279

Q: And the “Tissue partition coefficient (Kp), basal endogenous ergothioneine” value ([1]; muscle, control rats)?
A: 8.385 ± 1.141

Q: What about the “Decrease in Kp” value ([1]; muscle) of the same molecule?
A: 46.7%

Q: What about the “Tissue partition coefficient (Kp), basal endogenous ergothioneine” value [1, 10] of the same molecule?
A: 15.22 ± 7.87

Q: And the “Tissue partition coefficient (Kp), basal endogenous ergothioneine” value ([1]; spleen, control rats)?
A: 42.50 ± 14.19

Q: What about the “Decrease in Kp” value ([1]; spleen) of the same molecule?
A: 64.2%

Q: And the CL [2, 11]?
A: 1.894 ± 0.733 mL/min/kg

Q: And the MRT [2, 11]?
A: 33.50 ± 20.07 h

Q: And the “Urinary recovery of ergothioneine within 24 h” value [2, 11]?
A: 1.08%

Q: And the Vss [2, 11]?
A: 3.298 ± 0.959 L/kg

Q: And the “AUC∞” value ([2]; 2 mg/kg IV, 1,25(OH)2D3-treated rats (n = 6))?
A: 1198 ± 457 µg·min/mL

Q: What about the CL ([2]; 2 mg/kg IV, control rats) of the same molecule?
A: 3.729 ± 1.734 mL/min/kg

Q: And the MRT ([2]; 2 mg/kg IV, control rats)?
A: 27.11 ± 17.31 h

Q: What about the “Urinary recovery of ergothioneine within 24 h” value ([2]; 2 mg/kg IV, control rats) of the same molecule?
A: 3.89%

Q: And the Vss ([2]; 2 mg/kg IV, control rats)?
A: 4.82 ± 1.291 L/kg

Q: What about the “AUC∞” value ([2]; 2 mg/kg IV, control rats (n = 7)) of the same molecule?
A: 647.5 ± 327.5 µg·min/mL

Q: What about the “Decrease in total clearance in 1,25(OH)2D3-treated rats” value ([2]; 2 mg/kg IV, treated vs control) of the same molecule?
A: 49%

Q: And the “Increase in AUC∞ in 1,25(OH)2D3-treated rats” value ([2]; 2 mg/kg IV, treated vs control)?
A: 85%

Q: And the “Tissue partition coefficient (Kp), IV exogenous ergothioneine” value [2, 6]?
A: 2.909 ± 0.448

Q: And the “Tissue partition coefficient (Kp), IV exogenous ergothioneine” value ([2]; brain, control rats)?
A: 4.799 ± 1.199

Q: What about the “Tissue partition coefficient (Kp), IV exogenous ergothioneine” value [2, 7] of the same molecule?
A: 39.88 ± 10.04

Q: What about the “Tissue partition coefficient (Kp), IV exogenous ergothioneine” value ([2]; heart, control rats) of the same molecule?
A: 81.04 ± 37.23

Q: And the “Fold change of Kp (exogenous versus endogenous basal)” value ([2]; kidney, 1,25(OH)2D3-treated group)?
A: 3.70 fold

Q: And the “Tissue partition coefficient (Kp), IV exogenous ergothioneine” value [2, 8]?
A: 76.12 ± 47.89

Q: What about the “Fold change of Kp (exogenous versus endogenous basal)” value ([2]; kidney, control group) of the same molecule?
A: 3.13 fold

Q: What about the “Tissue partition coefficient (Kp), IV exogenous ergothioneine” value ([2]; kidney, control rats) of the same molecule?
A: 190.7 ± 59.4

Q: What about the “Tissue partition coefficient (Kp), IV exogenous ergothioneine” value ([2]; liver, 1,25(OH)2D3-treated rats (n = 6), 24 h after 2 mg/kg IV) of the same molecule?
A: 237.3 ± 82.8

Q: And the “Tissue partition coefficient (Kp), IV exogenous ergothioneine” value ([2]; liver, control rats (n = 5), 24 h after 2 mg/kg IV)?
A: 407.8 ± 113.9

Q: And the “Tissue partition coefficient (Kp), IV exogenous ergothioneine” value ([2]; lung, 1,25(OH)2D3-treated rats)?
A: 38.61 ± 8.48

Q: What about the “Tissue partition coefficient (Kp), IV exogenous ergothioneine” value ([2]; lung, control rats) of the same molecule?
A: 57.37 ± 14.60

Q: And the “Tissue partition coefficient (Kp), IV exogenous ergothioneine” value [2, 9]?
A: 10.25 ± 3.90

Q: What about the “Tissue partition coefficient (Kp), IV exogenous ergothioneine” value ([2]; muscle, control rats) of the same molecule?
A: 19.43 ± 8.95

Q: What about the “Tissue partition coefficient (Kp), IV exogenous ergothioneine” value [2, 10] of the same molecule?
A: 21.89 ± 2.34

Q: And the “Tissue partition coefficient (Kp), IV exogenous ergothioneine” value ([2]; spleen, control rats)?
A: 70.56 ± 17.46

Q: What about the “Urinary recovery of ergothioneine” value [3] of the same molecule?
A: < 4%

Q: And the “Urinary recovery of ergothioneine” value [4]?
A: < 4%

Q: For `C=C1/C(=C\C=C2/CCC[C@]3(C)[C@@H]([C@H](C)CCCC(C)(C)O)CC[C@@H]23)C[C@@H](O)C[C@@H]1O` [1,25(OH)2D3, 1α,25-dihydroxyvitamin D3], which “Decrease in rOCTN1 mRNA expression level compared to control rats” value (rat OCTN1 (rOCTN1); brain) is on record?
A: 27%

Q: What about the “Decrease in rOCTN1 mRNA expression level compared to control rats” value (rat OCTN1 (rOCTN1); kidney) of the same molecule?
A: 77%

Q: What about the “Change in rOCTN1 mRNA levels” value (rat OCTN1 (rOCTN1); other tissues, such as the liver, spleen, and heart) of the same molecule?
A: no significant changes

Q: And the “Weight gain compared with control rats” value [5]?
A: significantly lower
